Laboratory results as given in ChEMBL document CHEMBL1687778, “Genetic determinants involved in the susceptibility of Pseudomonas aeruginosa to beta-lactam antibiotics” (2010).
Converted amounts (≈) assume the structure as drawn.

Columns and labels:
Pseudomonas aeruginosa [1] = assay: Antimicrobial activity against Pseudomonas aeruginosa PA14 PA0908 harboring mutation in hypothetical protein by Etest method; assay type: functional
Method in brief: (§1)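 Overnight LB cultures (37°C) diluted in sterile 0.85% NaCl to about 1 × 10^7 CFU/ml. 100 µl spread on Mueller-Hinton agar, one Etest strip per plate, 18 h at 37°C. Ceftazidime, imipenem and meropenem tested. Wild-type PA14 plate included in each set. Each mutant verified in triplicate.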

Pseudomonas aeruginosa [2] = assay: Antimicrobial activity against Pseudomonas aeruginosa PA14 PA4007 harboring proA mutant gene by Etest method; assay type: functional
Method in brief: (§2)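 Etest MIC. Overnight LB cultures at 37°C were diluted in sterile 0.85% NaCl to about 1 × 10^7 CFU/ml. 100 µl was spread on Mueller-Hinton agar, one strip was placed per plate, and plates were incubated at 37°C for 18 h. Equal cell numbers were seeded per plate, and results were verified in triplicate. PA14 wild type was included in each set as a susceptibility control.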

Pseudomonas aeruginosa [3] = assay: Antimicrobial activity against Pseudomonas aeruginosa PA14 PA3818 harboring suhB mutant gene by Etest method; assay type: functional; method in brief: as §2
Pseudomonas aeruginosa [4] = assay: Antimicrobial activity against Pseudomonas aeruginosa PA14 PA4088 harboring mutation in putative aminotransferase by Etest method; assay type: functional; method in brief: as §2
Pseudomonas aeruginosa [5] = assay: Antimicrobial activity against Pseudomonas aeruginosa PA14 PA4527 harboring pilC mutant gene by Etest method; assay type: functional; method in brief: as §2
Pseudomonas aeruginosa [6] = assay: Antimicrobial activity against Pseudomonas aeruginosa PA14 PA3704 harboring wspE mutant gene by Etest method; assay type: functional; method in brief: as §2
Pseudomonas aeruginosa [7] = assay: Antimicrobial activity against Pseudomonas aeruginosa PA14 PA0427 harboring oprM mutant gene by Etest method; assay type: functional; method in brief: as §1
Pseudomonas aeruginosa [8] = assay: Antimicrobial activity against Pseudomonas aeruginosa PA14 PA2023 harboring galU mutant gene by Etest method; assay type: functional; method in brief: as §1
Pseudomonas aeruginosa [9] = assay: Antimicrobial activity against Pseudomonas aeruginosa PA14 PA0011 harboring mutation in putative 2-OH-lauroyltransferase by Etest method; assay type: functional; method in brief: as §1
Pseudomonas aeruginosa [10] = assay: Antimicrobial activity against Pseudomonas aeruginosa PA14 PA3262 harboring fklB mutant gene by Etest method; assay type: functional; method in brief: as §2
Pseudomonas aeruginosa [11] = assay: Antimicrobial activity against Pseudomonas aeruginosa PA14 PA2970 harboring rpmF mutant gene by Etest method; assay type: functional; method in brief: as §1
Pseudomonas aeruginosa [12] = assay: Antimicrobial activity against Pseudomonas aeruginosa PA14 PA0402 harboring pyrB mutant gene by Etest method; assay type: functional; method in brief: as §1
Pseudomonas aeruginosa [13] = assay: Antimicrobial activity against Pseudomonas aeruginosa PA14 PA3589 harboring mutation in acetyl-coenzyme A (CoA) acetyltransferase (thiolase) by Etest method; assay type: functional; method in brief: as §2
Pseudomonas aeruginosa [14] = assay: Antimicrobial activity against Pseudomonas aeruginosa PA14 PA3247 harboring mutation in putative aspartyl aminopeptidase by Etest method; assay type: functional; method in brief: as §1
Pseudomonas aeruginosa [15] = assay: Antimicrobial activity against Pseudomonas aeruginosa PA14 PA4402 harboring argJ mutant gene by Etest method; assay type: functional; method in brief: as §2
Pseudomonas aeruginosa [16] = assay: Antimicrobial activity against Pseudomonas aeruginosa PA14 PA2615 harboring ftsK mutant gene by Etest method; assay type: functional; method in brief: as §1
Pseudomonas aeruginosa [17] = assay: Antimicrobial activity against Pseudomonas aeruginosa PA14 PA3800 harboring mutation in conserved hypothetical protein by Etest method; assay type: functional; method in brief: as §2
Pseudomonas aeruginosa [18] = assay: Antimicrobial activity against Pseudomonas aeruginosa PA14 PA3649 harboring mutation in putative membrane-associated zinc metalloprotease by Etest method; assay type: functional; method in brief: as §2
Pseudomonas aeruginosa [19] = assay: Antimicrobial activity against Pseudomonas aeruginosa PA14 PA3145 harboring wbpL mutant gene by Etest method; assay type: functional; method in brief: as §1
Pseudomonas aeruginosa [20] = assay: Antimicrobial activity against Pseudomonas aeruginosa PA14 PA5174 harboring mutation in putative beta-ketoacyl synthase by Etest method; assay type: functional; method in brief: as §2
Pseudomonas aeruginosa [21] = assay: Antimicrobial activity against Pseudomonas aeruginosa PA14 PA0764 harboring mucB mutant gene by Etest method; assay type: functional; method in brief: as §1
Pseudomonas aeruginosa [22] = assay: Antimicrobial activity against Pseudomonas aeruginosa PA14 PA0807 harboring ampDh3 mutant gene by Etest method; assay type: functional; method in brief: as §1
Pseudomonas aeruginosa [23] = assay: Antimicrobial activity against Pseudomonas aeruginosa PA14 PA0503 harboring mutation in Putative biotin synthesis protein BioC by Etest method; assay type: functional; method in brief: as §1
Pseudomonas aeruginosa [24] = assay: Antimicrobial activity against Pseudomonas aeruginosa PA14 PA2797 harboring mutation in putative anti-anti-sigma factor by Etest method; assay type: functional; method in brief: as §1
Pseudomonas aeruginosa [25] = assay: Antimicrobial activity against Pseudomonas aeruginosa PA14 PA5000 harboring wapR mutant gene by Etest method; assay type: functional; method in brief: as §2
Pseudomonas aeruginosa [26] = assay: Antimicrobial activity against Pseudomonas aeruginosa PA14 PA4069 harboring mutation in putative dTDP-4-rhamnose reductase-related protein by Etest method; assay type: functional; method in brief: as §2
Pseudomonas aeruginosa [27] = assay: Antimicrobial activity against Pseudomonas aeruginosa PA14 PA5005 harboring mutation in putative carbamoyltransferase by Etest method; assay type: functional; method in brief: as §2
Pseudomonas aeruginosa [28] = assay: Antimicrobial activity against Pseudomonas aeruginosa PA14 PA4393 harboring mutation in putative permease by Etest method; assay type: functional; method in brief: as §2
Pseudomonas aeruginosa [29] = assay: Antimicrobial activity against Pseudomonas aeruginosa harboring pBBR-mucD complemented gene by Etest method
Pseudomonas aeruginosa [30] = assay: Antimicrobial activity against Pseudomonas aeruginosa PA14 PA5130 harboring mutation in putative rhodanese-like domain protein by Etest method; assay type: functional; method in brief: as §2
Pseudomonas aeruginosa [31] = assay: Antimicrobial activity against Pseudomonas aeruginosa harboring pBBR-algU complemented gene by Etest method
Pseudomonas aeruginosa [32] = assay: Antimicrobial activity against wild type Pseudomonas aeruginosa harboring pBBR1MCS-3 by Etest method
Pseudomonas aeruginosa [33] = assay: Antimicrobial activity against Pseudomonas aeruginosa PA14 PA4753 harboring mutation in putative RNA-binding protein by Etest method; assay type: functional; method in brief: as §2
Pseudomonas aeruginosa [34] = assay: Antimicrobial activity against Pseudomonas aeruginosa harboring pBBR1MCS-3 expressing algU mutant gene by Etest method; assay type: functional
Method in brief: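 Etest MIC run in triplicate on a plasmid-carrying strain. The Mueller-Hinton agar contained tetracycline at 20 µg/ml for plasmid maintenance. The inoculum was about 1 × 10^7 CFU/ml in 0.85% NaCl, from an overnight LB culture grown at 37°C; 100 µl was spread per plate. One strip was placed per plate, with incubation at 37°C for 18 h.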

Pseudomonas aeruginosa [35] = assay: Antimicrobial activity against Pseudomonas aeruginosa PA14 PA4109 harboring ampR mutant gene by Etest method; assay type: functional; method in brief: as §2

SMILES	MIC (Pseudomonas aeruginosa [1])	MIC (Pseudomonas aeruginosa [2])	MIC (Pseudomonas aeruginosa [3])	MIC (Pseudomonas aeruginosa [4])	MIC (Pseudomonas aeruginosa [5])	MIC (Pseudomonas aeruginosa [6])	MIC (Pseudomonas aeruginosa [7])	MIC (Pseudomonas aeruginosa [8])	MIC (Pseudomonas aeruginosa [9])	MIC (Pseudomonas aeruginosa [10])	MIC (Pseudomonas aeruginosa [11])	MIC (Pseudomonas aeruginosa [12])	MIC (Pseudomonas aeruginosa [13])	MIC (Pseudomonas aeruginosa [14])	MIC (Pseudomonas aeruginosa [15])	MIC (Pseudomonas aeruginosa [16])	MIC (Pseudomonas aeruginosa [17])	MIC (Pseudomonas aeruginosa [18])	MIC (Pseudomonas aeruginosa [19])	MIC (Pseudomonas aeruginosa [20])	also measured
C[C@@H](O)[C@H]1C(=O)N2C(C(=O)O)=C(SCCNC=N)C[C@H]12 [IMIPENEM ANHYDROUS]	1.5 µg/mL (≈ 5.01 µM)	0.19 µg/mL (≈ 0.635 µM)	0.38 µg/mL (≈ 1.27 µM)	0.38 µg/mL (≈ 1.27 µM)	0.38 µg/mL (≈ 1.27 µM)	0.5 µg/mL (≈ 1.67 µM)	0.38 µg/mL (≈ 1.27 µM)	0.094 µg/mL (≈ 0.314 µM)	0.38 µg/mL (≈ 1.27 µM)	0.25 µg/mL (≈ 0.835 µM)	0.5 µg/mL (≈ 1.67 µM)	0.38 µg/mL (≈ 1.27 µM)	0.5 µg/mL (≈ 1.67 µM)	0.38 µg/mL (≈ 1.27 µM)	0.38 µg/mL (≈ 1.27 µM)	0.19 µg/mL (≈ 0.635 µM)	0.38 µg/mL (≈ 1.27 µM)	0.25 µg/mL (≈ 0.835 µM)	0.38 µg/mL (≈ 1.27 µM)	0.125 µg/mL (≈ 0.418 µM)	MIC (Pseudomonas aeruginosa [21]): 0.25 µg/mL (≈ 0.835 µM); MIC (Pseudomonas aeruginosa [22]): 1 µg/mL (≈ 3.34 µM); MIC (Pseudomonas aeruginosa [23]): 0.19 µg/mL (≈ 0.635 µM); MIC (Pseudomonas aeruginosa [24]): 0.5 µg/mL (≈ 1.67 µM); MIC (Pseudomonas aeruginosa [25]): 0.5 µg/mL (≈ 1.67 µM); MIC (Pseudomonas aeruginosa [26]): 0.25 µg/mL (≈ 0.835 µM); MIC (Pseudomonas aeruginosa [27]): 0.25 µg/mL (≈ 0.835 µM); MIC (Pseudomonas aeruginosa [28]): 0.25 µg/mL (≈ 0.835 µM); MIC (Pseudomonas aeruginosa [29]): 0.5 µg/mL (≈ 1.67 µM); MIC (Pseudomonas aeruginosa [30]): 0.19 µg/mL (≈ 0.635 µM); MIC (Pseudomonas aeruginosa [31]): 0.5 µg/mL (≈ 1.67 µM); MIC (Pseudomonas aeruginosa [32]): 0.5 µg/mL (≈ 1.67 µM); MIC (Pseudomonas aeruginosa [33]): 0.5 µg/mL (≈ 1.67 µM); MIC (Pseudomonas aeruginosa [34]): 0.38 µg/mL (≈ 1.27 µM)
C[C@@H](O)[C@H]1C(=O)N2C(C(=O)O)=C(S[C@@H]3CN[C@H](C(=O)N(C)C)C3)[C@H](C)[C@H]12 [MEROPENEM]	0.25 µg/mL (≈ 0.652 µM)	0.125 µg/mL (≈ 0.326 µM)	0.064 µg/mL (≈ 0.167 µM)	0.125 µg/mL (≈ 0.326 µM)	0.125 µg/mL (≈ 0.326 µM)	0.25 µg/mL (≈ 0.652 µM)	0.023 µg/mL (≈ 0.06 µM)	0.38 µg/mL (≈ 0.991 µM)	0.125 µg/mL (≈ 0.326 µM)	0.125 µg/mL (≈ 0.326 µM)	0.125 µg/mL (≈ 0.326 µM)	0.125 µg/mL (≈ 0.326 µM)	0.125 µg/mL (≈ 0.326 µM)	0.125 µg/mL (≈ 0.326 µM)	0.19 µg/mL (≈ 0.495 µM)	0.064 µg/mL (≈ 0.167 µM)	0.125 µg/mL (≈ 0.326 µM)	0.125 µg/mL (≈ 0.326 µM)	0.094 µg/mL (≈ 0.245 µM)	0.125 µg/mL (≈ 0.326 µM)	MIC (Pseudomonas aeruginosa [21]): 0.125 µg/mL (≈ 0.326 µM); MIC (Pseudomonas aeruginosa [22]): 0.25 µg/mL (≈ 0.652 µM); MIC (Pseudomonas aeruginosa [23]): 0.125 µg/mL (≈ 0.326 µM); MIC (Pseudomonas aeruginosa [24]): 0.094 µg/mL (≈ 0.245 µM); MIC (Pseudomonas aeruginosa [25]): 0.38 µg/mL (≈ 0.991 µM); MIC (Pseudomonas aeruginosa [26]): 0.064 µg/mL (≈ 0.167 µM); MIC (Pseudomonas aeruginosa [35]): 0.125 µg/mL (≈ 0.326 µM); MIC (Pseudomonas aeruginosa [27]): 0.125 µg/mL (≈ 0.326 µM); MIC (Pseudomonas aeruginosa [28]): 0.19 µg/mL (≈ 0.495 µM); MIC (Pseudomonas aeruginosa [30]): 0.125 µg/mL (≈ 0.326 µM); MIC (Pseudomonas aeruginosa [33]): 0.064 µg/mL (≈ 0.167 µM)
